Seven compounds from ChEMBL document CHEMBL3046092, “Synthesis and fungicidal activity of 1-(alpha-tert-butylcinnamoyl)imidazoles” (2002) can be followed below.

One assay deals with Botrytis cinerea. The assay can be described thus: Antifungal activity against Botryotinia fuckeliana in cucumber seedlings assessed as reduction in gray mold measured after 4 days by pot test. In kind it is functional. The method, boiled down: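 Emulsifiable-concentrate formulations were diluted in water and foliar-sprayed to run-off onto cotyledon-stage seedlings. Plants were held 1 day in the greenhouse, then inoculated with agar gel carrying B. cinerea and kept 4 more days at 20°C, humid and dark. Infection degree was scored against untreated controls. pED50 is the negative log of the molar concentration giving 50% control.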

Another assay deals with Blumeria graminis. As to the kind of experiment: Antifungal activity against Blumeria graminis in wheat seedlings assessed as reduction in powdery mildew at 20 degC measured after 10 days by pot test. In kind it is functional.

SMILES strings stand for the structures.

Take `Cc1ccc(/C=C(\C(=O)n2ccnc2)C(C)(C)C)cc1`: the pED50 with Botrytis cinerea worked out at 3.43; with Blumeria graminis, 3.92.
Taken in the same sequence, the figures for `CC(C)(C)/C(=C/c1ccc(C#N)cc1)C(=O)n1ccnc1` were 4.4 and 5.89.
`CC(C)(C)/C(=C/c1ccc(C(F)(F)F)cc1)C(=O)n1ccnc1`: the pED50 was determined as 3.04 in the assay on Botrytis cinerea and 4.19 in the assay with Blumeria graminis.
For `CC(C)(C)/C(=C\c1ccc(Cl)cc1)C(=O)n1ccnc1`, in that order: 2.92 and 3.52.
Taken in the same sequence, the figures for `CC(C)(C)/C(=C/c1ccccc1)C(=O)n1ccnc1` were 3.4 and 4.17.
For `CC(C)(C)/C(=C/c1ccc(Cl)cc1)C(=O)n1ccnc1`, the pED50 in the assay with Botrytis cinerea was found to be 4.82; with Blumeria graminis it was 5.92.
Taken in the same sequence, the figures for `CC(C)(C)/C(=C/c1ccc(Br)cc1)C(=O)n1ccnc1` were 4.63 and 5.96.
